Sampled rows, rich in hits. Any-hit rate of the full collection: about 2.6%.
TNAP inh noacc – TNAP (human) inhibition, acceptor-free conditions | inhibition, % at 20 µM | purified TNAP, CDP-star luminescence, 30 min | 0.26% of 200,000 active | P05186 | AID 1012;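 active = tissue-nonspecific alkaline phosphatase inhibition above about 50% at 20 µM in the single-dose screen, limit read from the data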
Target sequence (P05186 whole entry, looked up): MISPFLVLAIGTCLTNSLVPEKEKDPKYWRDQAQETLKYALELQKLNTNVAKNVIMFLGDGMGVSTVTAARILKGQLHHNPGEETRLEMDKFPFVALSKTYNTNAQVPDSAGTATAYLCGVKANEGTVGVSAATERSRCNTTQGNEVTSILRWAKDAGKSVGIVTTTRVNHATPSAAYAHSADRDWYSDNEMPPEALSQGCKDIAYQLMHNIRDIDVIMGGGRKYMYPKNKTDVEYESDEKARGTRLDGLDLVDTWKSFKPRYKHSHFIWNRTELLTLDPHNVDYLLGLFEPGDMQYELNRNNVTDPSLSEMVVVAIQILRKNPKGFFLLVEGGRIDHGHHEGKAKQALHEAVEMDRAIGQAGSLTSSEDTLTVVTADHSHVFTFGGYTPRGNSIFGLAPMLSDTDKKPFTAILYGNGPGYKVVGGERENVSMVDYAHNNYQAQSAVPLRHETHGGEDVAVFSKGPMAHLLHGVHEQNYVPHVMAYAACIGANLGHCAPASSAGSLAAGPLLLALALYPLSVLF
WT yeast gro inh – growth inhibition of WT yeast, mitochondrial fusion screen; mitochondrial fusion phenotypic screen, WT strain; inhibition, % at 10 µM; 2.1% of 190,000 active; in the data active = inhibition above about 58%; tested in S. cerevisiae
TNAP act hi DEA – activators of human TNAP at high phosphate acceptor concentration; P05186; AID 1136; 200,000 tested, under 10 active; purified TNAP, CDP-star luminescence, 1 M DEA, 30 min; stronger effect = higher value; 0 = EDTA background, 1 = DMSO-only activity; activation factor at 20 µM;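 active = activation factor at least 2 at 20 µM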
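Control set: EDTA negative control, DMSO positive control / Assay system: human TNAP / Quantity: TNAP 1/800 final / Evaluation: TNAP activation factor scaled between EDTA and DMSO control wells / Measured by: luminescent substrate turnover signal / Compound dosing: one dose, 20 µM / Times: 30 min enzyme reaction at room temperature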
Arbovirus anti – antivirals against arbovirus infection; arbovirus infection cell-based antiviral screen; inhibition, % at 10 µM; 0.37% of 200,000 active; AID 1251; in the data active = inhibition above about 30%
TNAP inh hiacc – inhibitors of human TNAP at high phosphate acceptor concentration; P05186; 0.03% of 200,000 active; purified TNAP, CDP-star luminescence, 1 M DEA; inhibition, % at 20 µM; AID 1135;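 active = over 50% inhibition of tissue-nonspecific alkaline phosphatase at 20 µM in the single-dose screen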
Of the large screens only hits and unclear results are named; the others gave an inactive call.

CCOC(=O)N1C=CC=C[C@@H]2[C@@H](N3C(=O)c4ccccc4C3=O)C(=O)N21	none
Cc1[nH]n(-c2ccc([N+](=O)[O-])cc2)c(=O)c1C=NCCN1CCN(C(=O)c2ccccc2)CC1	none
COC(=O)CN(c1ccc2c(c1)OCCO2)S(=O)(=O)c1ccccc1	WT yeast gro inh 73
S=c1[nH]nc(-c2ccco2)n1/N=C/c1ccccc1Cl	none
COCCSc1nnc(NC(=O)C2CCCCC2)s1	Arbovirus anti 32
Cc1cccc(NC(=O)c2cc3n(n2)C(C(F)(F)F)CC(c2ccc4c(c2)OCO4)N3)c1 (stereo not given)	WT yeast gro inh 67
O=Cc1ccc(OCc2ccccn2)cc1	Arbovirus anti 34
Cc1nc(NC(=O)COC(=O)CCS(=O)(=O)c2ccccc2Cl)c(Cl)cc1Cl	WT yeast gro inh 61
Cc1c(CCO)sc[n+]1CC(=O)OCCC12CC3CC(CC(C3)C1)C2	TNAP inh noacc 62
N#C/C(=C\c1ccc(O)c(O)c1)C(=O)NCCCc1ccccc1	TNAP inh noacc 79
O=S(=O)(Nc1ccccc1)c1ccc(F)cc1	none
O=C(O)CSCc1cnn(-c2ccccc2)c1-n1cccc1	none
Cc1ccc(S(=O)(=O)N2CCCCC2)cc1NC(=O)COC(=O)c1ccc(O)cc1	none
COc1ccc(N=C2S/C(=C\c3ccc(OCC(=O)O)cc3)C(=O)N2CCc2c[nH]c3ccccc23)cc1	Arbovirus anti 46
CC(C)NC(=O)NC(=O)COC(=O)c1ccc([N+](=O)[O-])cc1Cl	none
COc1ccc(CCN2C(=O)CC(NNC(=O)c3ccccc3Br)C2=O)cc1OC (stereo not given)	none
O=C(Nc1cccc(Cl)c1)C1C2CCC3C(CCC21)C3(Cl)Cl (stereo not given)	WT yeast gro inh 80
Cc1[nH]c2ccccc2c1/C=C(\C#N)C(=O)NC(C)c1ccccc1 (stereo not given)	WT yeast gro inh 84.5
CCCOc1ccc(-c2csc(N)n2)cc1[N+](=O)[O-]	WT yeast gro inh 76
CC(C)(c1ccccc1)c1ccc(OCCCNCCO)cc1	WT yeast gro inh 91.8
CC(C)c1ccc(S(=O)(=O)N2CCN(C(C)C(=O)Nc3ccccc3-c3ccccc3)CC2)cc1 (stereo not given)	none
Cc1nc(C)c(-c2csc(Nc3ccc(F)cc3)n2)s1	WT yeast gro inh 73
COc1ccccc1-n1c(SCC(=O)NC2CCS(=O)(=O)C2)nc2cc([N+](=O)[O-])ccc21 (stereo not given)	none
COc1ccc(C(=O)Cn2nnc(-c3ccccc3NC(=O)c3ccco3)n2)cc1	none
Cc1cccc(C(=O)NC(C(=O)Nc2ccccc2N2CCOCC2)C(C)C)c1 (stereo not given)	none
COc1ccc(NC(=O)N2CCCC(c3nc(-c4ccc(C(C)C)cc4)no3)C2)cc1 (stereo not given)	WT yeast gro inh 72.2
CCCCCCCCC(=O)N/N=C/c1ccccn1	none
COc1ccccc1-c1nnc(SCC(=O)Nc2c(Cl)cccc2Cl)o1	none
CCOc1ccc(S(=O)(=O)Nc2ccc(O)c(Sc3ncn[nH]3)c2)cc1	TNAP inh noacc 77
Cc1cccc(N2CCN(C(=O)c3cn4ccccc4n3)CC2C)c1 (stereo not given)	none
CC(C)(C)[C@H]1C=C(C(=O)N2CCN(Cc3ccc4c(c3)OCO4)CC2)O[C@@H](OCc2ccc(CO)cc2)C1	WT yeast gro inh 97
Cc1ccc([N+](=O)[O-])cc1NC(=S)NC(=O)C(C)(C)C	none
CCOCC(=O)Nc1c(C(=O)Nc2ccccc2OC)oc2ccccc12	none
COc1ccccc1NC(=O)CN(Cc1ccco1)C(=O)c1ccc(Cl)nc1	none
O=C(Nc1cccc(Cl)c1)N(Cc1nc2ccccc2c(=O)[nH]1)Cc1cccs1	none
CCc1c(C(=O)N/N=C/c2ccc(C)o2)csc1C	none
C=CCNC(=O)C1(c2ccccc2)CC1(Cl)Cl (stereo not given)	none
O=C(NC(=S)Nc1ccccc1N1CCCCC1)c1ccco1	WT yeast gro inh 72.7
CCCCCCCCC/C(=N\O)c1ccccn1	WT yeast gro inh 74
CCCc1cc2c(OC(=O)CC)c(-c3ccc(C(=O)OCC)o3)c(=O)oc2cc1OC	Arbovirus anti 58
C/C(=N\Nc1cc(C)nc(-c2ccccc2O)n1)c1ccccc1	none
O=C(NC(NNc1ccc([N+](=O)[O-])cc1)(C(F)(F)F)C(F)(F)F)c1ccc(Cl)cc1	WT yeast gro inh 78
Cc1c(CCOC(=O)C23CC4CC(CC(C4)C2)C3)sc[n+]1CC#N	TNAP inh noacc 57
Nc1nc(NCc2ccccc2)nc(Nc2ccc(F)cc2)c1[N+](=O)[O-]	none
CNc1nc(-c2ccc(OC)cc2)c(-c2ccc(OC)cc2)s1	WT yeast gro inh 68
Cc1cccc(C)c1NC(=S)NCCc1ccc(O)c(O)c1	TNAP inh noacc 60
O=[N+]([O-])c1ccc(S(=O)(=O)Nc2ccc(-c3csc(-c4ccccc4)n3)cc2)cc1	WT yeast gro inh 95
CCOC(=O)C1(Cc2cccc(OC)c2)CCN(Cc2cccc(OC)c2O)CC1	Arbovirus anti 33
CCC(C)c1ccc(OCC(=O)Nc2ccc3[nH]c(=O)[nH]c3c2)cc1 (stereo not given)	none
CC(C)(C)NC(=S)NC(=O)C12CC3CCC(CC(C3)C1)C2	WT yeast gro inh 70.2
CSc1nc2ccc(NS(=O)(=O)c3ccc4c(c3)OCCO4)cc2s1	Arbovirus anti 32
O=C(Nc1ccc2snnc2c1)Nc1cccc2ccccc12	WT yeast gro inh 89.3
CCOC(=O)C1(CCc2ccccc2)CCN(C(=O)[C@@H]2C[C@@H](C)NC(=S)N2)CC1	none
O=C1c2ccccc2C(Nc2ccccc2)N1c1ccc(Cl)cn1 (stereo not given)	none
COc1ccc(S(=O)(=O)n2[nH]c(=O)c(CCO)c2C)c([N+](=O)[O-])c1	none
CC1CC(C)CN(CCCNC(=O)c2ccc3c(c2)NC(=O)C(N2CCCCC2)S3)C1 (stereo not given)	none
CC12CC3(C)CC(C)(C1)CC(C(=O)NC(=S)NC(C)(C)C)(C2)C3	WT yeast gro inh 70.2
CCCCn1c(SCc2cccc([N+](=O)[O-])c2)nc2ccsc2c1=O	Arbovirus anti 34
O=C(NCCO[N+](=O)[O-])c1cccnc1	none
C1=C(CCNc2ncnc3c2[nH]c2ccccc23)CCCC1	WT yeast gro inh 87
CCc1ccc(-n2cccc2/C=C2/C(=N)N3C(=NC2=O)SN=C3S(C)(=O)=O)cc1	none
O=C(Nc1sc2c(c1C(=O)O)CCC2)c1cccs1	Arbovirus anti 55
COc1cccc(/C(O)=C2/C(=O)C(=O)N(CCN3CCOCC3)C2c2cccs2)c1 (stereo not given)	none
CN(CC(=O)Nc1ccccc1Sc1ccccc1)C1CCCCC1	WT yeast gro inh 76.4
CCOC(=O)c1c(C(=O)OCC)c(C)n(CCc2ccc(OC)c(OC)c2)c1C	none
CC(=O)N1CCN(c2ccccc2NC(=O)COc2ccccc2C)CC1	none
CCOC(=O)C1=C(C)NC(C)=C(C(=O)OCC)C1c1nc2ccccc2[nH]1	none (no result: TNAP inh noacc, TNAP act hi DEA, TNAP inh hiacc)
Cc1ccc2nc(N(CCCN(C)C)C(=O)c3ccco3)sc2c1	none
